A short description of data set [1]: Displacement of [3H]-DTG from sigma 2 receptor in rat liver membrane after 30 mins by radioligand binding assay. The class given is cell membranes. An outline of the steps: (§1)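 […] (30 Ci/mmol) radioligand binding per Matsumoto et al. IC50 taken from six to nine drug concentrations, in two or three experiments with duplicate samples. Ki obtained by non-linear curve fitting. Tested as hydrochloride salts.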

The target of data set [2] is Sigma non-opioid intracellular receptor 1 (Cavia porcellus, UniProt Q60492). As to the kind of experiment: Displacement of [3H]-pentazocine from sigma 1 receptor in guinea pig brain after 30 mins by radioligand binding assay.
Sigma non-opioid intracellular receptor 1, sequence (Q60492 whole entry): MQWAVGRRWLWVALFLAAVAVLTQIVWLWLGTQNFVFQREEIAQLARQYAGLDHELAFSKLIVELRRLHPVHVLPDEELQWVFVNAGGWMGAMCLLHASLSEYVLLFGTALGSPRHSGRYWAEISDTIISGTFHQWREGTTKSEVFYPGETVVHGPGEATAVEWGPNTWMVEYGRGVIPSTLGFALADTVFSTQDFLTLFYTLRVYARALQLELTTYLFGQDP
A short description of data set [3]: Inhibition of P-gp in dog MDCK-MDR1 cells by calcein-AM assay. The class given is cell-based, Canis lupus familiaris. An outline of the steps: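 MDCK-MDR1 cells overexpressing P-gp, grown in DMEM high glucose with 10% FBS and 2 mM glutamine at 37 °C under 5% CO2. Seeded at 50,000 cells/well and left overnight to confluence. Compound added for 30 min at 37 °C, then calcein-AM (final 2.5 µM in PBS) for 30 min. Wells washed with ice-cold PBS. Fluorescence read at 485/535 nm. EC50 from % increase over untreated basal versus log dose.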

Data set [4] can be described thus: Selectivity ratio of Ki for sigma 1 receptor in guinea pig brain to Ki for sigma 2 receptor in rat liver membrane. The format is cell membranes.
Data set [5] can be described thus: Lipophilicity, log D of the compound at pH 7.4. The format is physicochemical. Conditions: buffer. In a few lines: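 LogD calculated for compounds at pH 7.4.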
The next data set is filed under the species Rattus norvegicus. As to the kind of experiment: Displacement of [3H]-DTG from sigma 2 receptor in rat liver membrane at […] after 30 mins by radioligand binding assay. The class given is cell membranes. In a few lines: as §1
(In general: Displacement assays read how much labelled ligand stays bound in the presence of the test substance.)

Here are results for 14 compounds from ChEMBL document CHEMBL1828588, “Arylamides hybrids of two high-affinity σ2 receptor ligands as tools for the development of PET radiotracers” (Eur J Med Chem, 2011).

Broadly, the Ki is a dissociation constant, usually derived from enzyme kinetics or from competition with a known ligand. High values mean a looser hold on the target, low ones a stronger hold on the target. As usually defined, the EC50 is the concentration at which the effect is half-maximal. The term logD denotes lipophilicity at a set pH, counting ionised and neutral species. Lower therefore signals lower lipophilicity. For the compound `COc1cc(Br)c(C(=O)NCCCN2CCc3cc(OC)c(OC)cc3C2)cc1OC`, the Ki came out at 50.9 nM in data set [1] and 2570 nM in data set [2]. For the same compound, the 50% effective concentration (EC50) in data set [3] was 45000 nM. Further, the Ratio Ki in data set [4] stood at 50. Besides, the logD in data set [5] is 2.89.
Consider `COc1cccc2c1CCCC2C(=O)NCCCN1CCN(C2CCCCC2)CC1` (stereo not drawn), for which the Ki stood at 16.5 nM in data set [1] and 35.1 nM in data set [2]. For the same compound, the EC50 in data set [3] was 8600 nM. In addition, the Ratio Ki in data set [4] is 2. In data set [5], this compound returned a logD of 2.46.
In the case of `O=C1c2ccccc2CCN1CCCN1CCN(C2CCCCC2)CC1`, the figures for the Ki in data set [1] and in data set [2] were 26.6 nM and 24.7 nM, respectively. Also, in data set [3], the 50% effective concentration (EC50) was 20000 nM. Moreover, in data set [4], the Ratio Ki is 1. In data set [5], this compound had a logD of 1.49.
For the compound `COc1ccc(C)cc1C(=O)NCCCN1CCN(C2CCCCC2)CC1`, the Ki in data set [1] came to 26.1 nM; in data set [2] it was 45.5 nM. The 50% effective concentration (EC50) in data set [3] is 8600 nM. Besides, the Ratio Ki in data set [4] worked out at 1.7. The log distribution coefficient (logD) in data set [5] was determined as 1.94.
With `COc1cc2c(cc1OC)CN(CCCNC(=O)C1CCCc3c(OC)cccc31)CC2` (stereo not drawn), the Ki in data set [1] was 21.1 nM; in data set [2], 146 nM. Moreover, the half-maximal effective concentration (EC50) in data set [3] is 2700 nM. The Ratio Ki in data set [4] is 7. Moreover, the logD in data set [5] turned out to be 3.21.
`COc1cc2c(cc1OC)CN(CCCNC(=O)c1cc(Br)cc(OC)c1OC)CC2`: the inhibition constant Ki is 12.9 nM in data set [1] and 4400 nM in data set [2]. Moreover, the EC50 in data set [3] was 2500 nM. Moreover, in data set [4], the Ratio Ki turned out to be 341. In addition, in data set [5], the log distribution coefficient (logD) is 3.22.
With `COc1cc2c(cc1OC)CN(CCCN1CCc3ccccc3C1=O)CC2`, the inhibition constant (Ki) is 4.84 nM in data set [1] and 709 nM in data set [2]. Further, the half-maximal effective concentration (EC50) in data set [3] is 12000 nM. Besides, the Ratio Ki in data set [4] was determined as 147. This compound also yielded a logD in data set [5] of 2.25.
The matching figures for `COc1cc2c(cc1OC)CN(CCCCNC(=O)c1cc(C)ccc1OC)CC2`: 8.68 nM, 2150 nM, 1600 nM, 247 and 2.83.
On to `COc1cc(Br)cc(C(=O)NCCCN2CCN(C3CCCCC3)CC2)c1OC`, for which the inhibition constant Ki came to 21.2 nM in data set [1] and 25.8 nM in data set [2]. Besides, the EC50 in data set [3] is 2700 nM. Further, in data set [4], the Ratio Ki was determined as 1.2. This compound registered a log distribution coefficient (logD) in data set [5] of 2.43.
As for `COc1cc2c(cc1OC)CN(CCCNC(=O)c1cc(C)ccc1OC)CC2`, the Ki worked out at 2.63 nM in data set [1] and 534 nM in data set [2]. Besides, in data set [3], the 50% effective concentration (EC50) was 5300 nM. Also, the Ratio Ki in data set [4] was found to be 203. This compound gave a logD in data set [5] of 2.7.
The matching figures for `COc1cc(Br)c(C(=O)NCCCN2CCN(C3CCCCC3)CC2)cc1OC`: 467 nM, 268 nM, 45000 nM, 0.6 and 2.11.
For `Cc1ccccc1NC(=N)Nc1ccccc1C` [DITOLYLGUANIDINE], affinity in data set [1] was put at a Ki of 26.3 nM.
`COc1cccc2c1CCCC2CCCN1CCN(C2CCCCC2)CC1` (stereo not drawn) had a Ki in data set [1] of 0.68 nM. In data set [3], the 50% effective concentration (EC50) was 3000 nM. For the same compound, the logD in data set [5] was 3.75.
On to `COc1cc2c(cc1OC)CN(CCCC1CCCc3c(OC)cccc31)CC2` (stereo not drawn), for which the affinity in data set [2] corresponds to a Ki of 151 nM. The EC50 in data set [3] is 1100 nM. The Activity in the data set listed under Rattus norvegicus turned out to be 96%. Moreover, in data set [5], the logD was found to be 4.33.
